Assay results from PubChem BioAssay.
Inconclusive results are not listed. The source made the active and inactive calls.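 How the source made its calls, unless noted: active means viability increase at or above a cutoff of the median across tested compounds plus 3 SD (cut at about 8.5% in these data, passing the limit was not always enough); inconclusive means some gains above the cutoff, reason not given; inactive means the rest.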

What was measured:
[1] = S. cerevisiae growth inhibition in permissive medium (OD615), pilot counter-assay for S. cerevisiae lifespan shortening project, permissive growth control (AID 705;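 active means growth inhibition above 25% in both replicates, a cutoff set 3 SD above the mean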); conditions: OD615, 24 h, at 10 µM, hits give high values
Outline: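 System: engineered DeaD yeast; Medium: permissive raffinose/galactose medium; Compound dosing: 10 µM single dose, 0.25% DMSO; Incubation: 4 h cell pre-growth, 24 h exposure at 30 °C; Technique: OD at 615 nm; Evaluation: growth inhibition from lowered OD615 after 24 h.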

[2] = S. cerevisiae growth inhibition in restrictive medium, OD615, pilot screen, restrictive growth control, yeast lifespan reduction project (AID 706;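 active means growth inhibition above a set limit, 3 SD over mean compound inhibition, in both replicates, cut at about 43% in these data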;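 further: modified DeaD lifespan yeast strain shifted to restrictive glucose medium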); conditions: OD615, 48 h, at 10 µM, hits give high values
Outline: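 Material: modified S. cerevisiae; buffer or medium: CSMM-D glucose medium; doses: one concentration, 10 µM final, 0.25% DMSO; incubation: 48 h compound exposure at 30 °C; detection: optical density at 615 nm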

[3] = doxorubicin toxicity protection in MRP-1 cells – H69AR cells, CellTiter-Glo, duplicate, MRP-1 activator project, pilot screen (AID 807); conditions: H69AR viability with doxorubicin, CellTiter-Glo luminescence; at 10 µM; hits give high values;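 further: compound pretreatment 18-22 h then 72 h combined with doxorubicin; 0% = doxorubicin alone and 100% = vehicle without doxorubicin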
[4] = viability of HCT116 without oncogenic beta-catenin – human colon tumor cells, pilot screen (AID 823;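 active means cell viability at or below a set limit in both duplicate runs, the limit being the all-compound median minus 4 SD, cut at about 23% in these data, passing the limit was not always enough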;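 further: 0% = wells killed by 20 µM Hyamine and 100% = untreated DMSO cell wells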); conditions: HCT116 beta-catenin knockout viability, CellTiter-Glo, 60 h; at 10 µM; hits give low values
[5] = viability of PTEN-null HCT116 cells – cell-based, HCT116 clonal line, CellTiter-Glo, pilot screen (AID 824;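 active means viability at or below 27.92% in each of two runs, the all-compound median minus 4 SD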;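 further: 0% = 20 µM Hyamine control and 100% = vehicle cell control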); conditions: HCT116 PTEN-deleted viability, 60 h, at 10 µM, hits give low values
[6] = RAM pathway blockade in budding yeast – dse1pr::URA3 reporter, 5-FOA selection, pilot screen (AID 869;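 active means inhibition over a set limit, the all-compound mean plus 3 SD, in both replicate runs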;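 further: 0% = DMSO wells with no growth and 100% = 10 µM 1-NA-PP1 with full growth; RAM network block rescues cells from 5-FOA so hits raise OD615 growth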); conditions: S. cerevisiae dse1pr::URA3 5-FOA growth, OD615, 2 d; at 10 µM; hits give high values; strain carries analog-sensitive mutant Cbk1 kinase
[7] = RAM signaling pathway blockade in yeast – S. cerevisiae, Pdr1DBD-CYC8 efflux-inhibited sensitized strain, primary screen (AID 1298;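 active means RAM network inhibition above 8.4% in each of two replicates, 3 SD over the compound average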;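 further: 0% = DMSO untreated cells without growth and 100% = 10 µM 1-NA-PP1 full growth; higher means more yeast growth rescued from 5-FOA killing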); conditions: S. cerevisiae cbk1-as DSE1-URA3 strain, 5-FOA growth OD615, 2 d; at 50 µM; hits give high values

O=C(C1Cc2ccccc2O1)N1CCCCC1 (configuration not stated)
inactive: growth inhibition [1] -0.465% | growth inhibition [2] 2.46% | viability increase [3] -1.5% | viability [4] 103% | viability [5] 101% | inhibition [6] 0.17% | RAM network inhibition [7] 4.37%

Cc1cc(C(C)(C)C)oc1C(=O)Nc1ccc(CC(=O)O)cc1
inactive: growth inhibition [1] -5.71% | growth inhibition [2] 6.31% | viability increase [3] 1.52% | viability [4] 100% | viability [5] 98.9% | inhibition [6] 1.31% | RAM network inhibition [7] 3.99%

CN(Cc1ccccc1)c1nnc(N)s1
inactive: growth inhibition [1] 0.13% | growth inhibition [2] -3.49% | viability increase [3] -2% | viability [4] 105% | viability [5] 102% | inhibition [6] 0.935% | RAM network inhibition [7] 2.5%

Cn1c(=O)oc2cc(S(=O)(=O)N3CCC(C(=O)N4CC=C(c5ccccc5)CC4)CC3)ccc21
inactive: growth inhibition [1] -0.22% | growth inhibition [2] 4.63% | viability increase [3] 0.15% | viability [4] 98.9% | viability [5] 94.8% | inhibition [6] 0.01% | RAM network inhibition [7] 6.76%

Cc1c(NC2=C(Cl)C(=O)N(c3ccccc3)C2=O)c(=O)n(-c2ccccc2)n1C
inactive: growth inhibition [1] 8.25% | growth inhibition [2] 28.3% | viability increase [3] -6.66% | viability [4] 90.7% | viability [5] 94.4% | inhibition [6] 1.42% | RAM network inhibition [7] 3.28%

CC(C)N1C(=O)CCC1C(=O)NCCc1ccc(Cl)cc1 (configuration not stated)
inactive: growth inhibition [1] -1.75% | growth inhibition [2] 3.14% | viability increase [3] 0.32% | viability [4] 100% | viability [5] 97.3% | inhibition [6] 0.29% | RAM network inhibition [7] -0.47%

C=CCNc1oc(Cc2cccc3ccccc23)nc1C#N
inactive: growth inhibition [1] -19.8% | growth inhibition [2] -9.46% | viability increase [3] -3.89% | viability [4] 107% | viability [5] 88% | inhibition [6] 1.04% | RAM network inhibition [7] 2.18%

CN(C)c1ccnc2sc(C(=O)NCc3ccccc3)c(N)c12
inactive: growth inhibition [1] -17.2% | growth inhibition [2] 17.5% | viability increase [3] -2.17% | viability [4] 81.3% | viability [5] 78.7% | inhibition [6] 2.11% | RAM network inhibition [7] 1.39%

Cc1ccc(C)c(N2CCN(c3ncnc4c3cnn4-c3ccccc3)CC2)c1
inactive: growth inhibition [1] -11.6% | growth inhibition [2] -18.3% | viability increase [3] 2.4% | viability [4] 72.5% | viability [5] 68.6% | inhibition [6] 3.82% | RAM network inhibition [7] 7.43%

NC(=O)c1ccsc1NC(=O)C1CC1
inactive: growth inhibition [1] -0.315% | growth inhibition [2] 0.175% | viability increase [3] -2.38% | viability [4] 103% | viability [5] 100% | inhibition [6] 1.22% | RAM network inhibition [7] 0.32%

CCN(CC)CCOc1ccc(Br)cc1
inactive: growth inhibition [1] -12.9% | growth inhibition [2] -12.2% | viability increase [3] -0.72% | viability [4] 90.1% | viability [5] 103% | inhibition [6] 1.24% | RAM network inhibition [7] 1.1%

Cc1ccc2c(c1)NC(=O)C(CC(=O)O)O2 (configuration not stated)
inactive: growth inhibition [1] 2.33% | growth inhibition [2] 0.555% | viability increase [3] -0.27% | viability [4] 103% | viability [5] 99.7% | inhibition [6] 1.48% | RAM network inhibition [7] 4.69%

COc1ccc(C2C(C(=O)c3ccco3)=C(O)C(=O)N2CCc2ccccc2)cc1OC (configuration not stated)
inactive: growth inhibition [1] -12.1% | growth inhibition [2] 7.54% | viability increase [3] -1.95% | viability [4] 101% | viability [5] 92.5% | inhibition [6] 5.36% | RAM network inhibition [7] 4.36%

Clc1ccccc1N1CCN(c2ncnc3nc[nH]c23)CC1
inactive: growth inhibition [1] 7.42% | growth inhibition [2] -4.18% | viability increase [3] -1.4% | viability [4] 95% | viability [5] 95.7% | inhibition [6] 4.08% | RAM network inhibition [7] 5.77%

O=C(COC(=O)C(O)c1ccccc1)c1ccc2c(c1)OCCO2 (configuration not stated)
inactive: growth inhibition [1] -4.38% | growth inhibition [2] -9.29% | viability increase [3] -0.39% | viability [4] 97.1% | viability [5] 106% | inhibition [6] 1.27% | RAM network inhibition [7] 4.89%

CC(=O)c1ccc(OCC(O)COc2ccc(C(C)=O)cc2)cc1
inactive: growth inhibition [1] -2.04% | growth inhibition [2] -4.87% | viability increase [3] 0.11% | viability [4] 96.2% | viability [5] 94.7% | inhibition [6] 1.22% | RAM network inhibition [7] 0.16%

CCCCCn1c(N2CCC(Cc3ccccc3)CC2)nc2c1c(=O)[nH]c(=O)n2C
inactive: growth inhibition [1] -14.9% | growth inhibition [2] -29.9% | viability increase [3] -8.6% | inhibition [6] 1.22% | RAM network inhibition [7] 7.3%
active: viability [4] 15.1% | viability [5] 12.8%

Cc1[nH]nc2c1C(c1ccccc1F)NC2=O (configuration not stated)
inactive: growth inhibition [1] -0.665% | growth inhibition [2] -2.84% | viability increase [3] -1.22% | viability [4] 106% | viability [5] 97.9% | inhibition [6] 2.04% | RAM network inhibition [7] -0.67%

COc1ccc(NC(=O)Nc2nnc(N3CCCCC3C)s2)cc1OC (configuration not stated)
inactive: growth inhibition [1] -5.21% | growth inhibition [2] -10.4% | viability increase [3] -1.91% | viability [4] 99.2% | viability [5] 97.4% | inhibition [6] 2.48% | RAM network inhibition [7] 3.85%

CCOC(=O)C1CCCN(C(=O)Cn2sc3nc(C)cc(C)c3c2=O)C1 (configuration not stated)
inactive: growth inhibition [1] 18.4% | growth inhibition [2] 29.4% | viability increase [3] -8.04% | inhibition [6] 1.51% | RAM network inhibition [7] 2.71%
active: viability [4] 3.38% | viability [5] 12.6%

Cc1cnn(C(=O)c2ccccc2Br)c1
inactive: growth inhibition [1] 3.79% | growth inhibition [2] -3.8% | viability increase [3] -1.43% | viability [4] 109% | viability [5] 103% | inhibition [6] -0.355% | RAM network inhibition [7] 1.6%

O=C(NCc1nc2ccccc2[nH]1)c1cccs1
inactive: growth inhibition [1] -13.9% | growth inhibition [2] -1.7% | viability increase [3] 0.55% | viability [4] 105% | viability [5] 103% | inhibition [6] 2.04% | RAM network inhibition [7] 5.75%

C=CCSc1nc2c(cnn2-c2ccc(C)c(C)c2)c(=O)[nH]1
inactive: growth inhibition [1] -6.23% | growth inhibition [2] -5.07% | viability increase [3] -1.43% | viability [4] 93.3% | viability [5] 93.1% | inhibition [6] 4.19% | RAM network inhibition [7] 0.11%

CC1=CS/C(=C(/C#N)C(=O)N2CCOCC2)N1c1ccccc1
inactive: growth inhibition [1] -2.33% | growth inhibition [2] 1.7% | viability increase [3] -1.17% | viability [4] 94.2% | viability [5] 94.7% | inhibition [6] 0.255% | RAM network inhibition [7] 0.92%

CN=C1SC(CC(=O)Nc2ccccc2F)C(=O)N1C (configuration not stated)
inactive: growth inhibition [1] 0.635% | growth inhibition [2] 0.465% | viability increase [3] -0.48% | viability [4] 112% | viability [5] 98.9% | inhibition [6] 1.99% | RAM network inhibition [7] 1.28%

CC(=O)Nc1nc2n(n1)C(c1ccccc1)C=C(c1ccccc1)N2 (configuration not stated)
inactive: growth inhibition [1] -7.58% | growth inhibition [2] 4.18% | viability increase [3] -2.94% | viability [4] 99.9% | viability [5] 106% | inhibition [6] 1.06% | RAM network inhibition [7] 1.19%

COc1cc2c(C(=O)NCc3ccccn3)cn(C)c(=O)c2cc1OC
inactive: growth inhibition [1] -8.38% | growth inhibition [2] -2.63% | viability increase [3] -1.1% | viability [4] 102% | viability [5] 95.3% | inhibition [6] 1.86% | RAM network inhibition [7] 1.07%

O=C(NC1CCCCCC1)C1CCN(C(=O)Cc2ccccc2)CC1
inactive: growth inhibition [1] -11.1% | growth inhibition [2] -9.52% | viability increase [3] -1.12% | viability [4] 101% | viability [5] 94.3% | inhibition [6] 0.785% | RAM network inhibition [7] 3.07%

O=C(NCN1CCc2ccccc2C1)c1cnccn1
inactive: growth inhibition [1] -18.3% | growth inhibition [2] -15.1% | viability increase [3] -3.49% | viability [4] 96.3% | viability [5] 96.6% | inhibition [6] 3.92% | RAM network inhibition [7] 5.24%

CC(=O)Nc1ccc(NC(=O)c2oc3cc(C)c(C)cc3c2C)cc1
inactive: growth inhibition [1] -7.1% | growth inhibition [2] -17% | viability increase [3] -0.82% | viability [4] 104% | viability [5] 96.4% | inhibition [6] 2.38% | RAM network inhibition [7] 5.95%

COc1cc2c(cc1OC)CN(S(C)(=O)=O)CC2
inactive: growth inhibition [1] -0.905% | growth inhibition [2] -20.7% | viability increase [3] -2.27% | viability [4] 110% | viability [5] 94.7% | inhibition [6] 1.33% | RAM network inhibition [7] 1.26%

COc1ccc(Cl)cc1C(=O)NCC(c1ccco1)N1CCCC1 (configuration not stated)
inactive: growth inhibition [1] -8.88% | growth inhibition [2] -4.32% | viability increase [3] -3.47% | viability [4] 81% | viability [5] 80.7% | inhibition [6] 2.23% | RAM network inhibition [7] 10.1%

CC1(C)CC(=O)C=C(Nc2ccccc2F)C1
inactive: growth inhibition [1] -10.4% | growth inhibition [2] -10.5% | viability increase [3] -2.25% | viability [4] 111% | viability [5] 98.3% | inhibition [6] -0.01% | RAM network inhibition [7] 1.22%

CCCCC(CC)CNC(=O)CCS(=O)(=O)c1cccc2nonc12 (configuration not stated)
inactive: growth inhibition [1] 1.79% | growth inhibition [2] -0.105% | viability increase [3] -0.88% | viability [4] 92.2% | viability [5] 91.4% | inhibition [6] 2.17% | RAM network inhibition [7] 3.63%

O=C(c1cc(-c2cccc(O)c2)on1)N1CCc2ccccc2C1
inactive: growth inhibition [1] -7.54% | growth inhibition [2] -17.6% | viability increase [3] 1.48% | viability [4] 114% | viability [5] 99.2% | inhibition [6] 0.005% | RAM network inhibition [7] -2.99%

Cc1onc(-c2ccccc2)c1C(=O)NC(C)C
inactive: growth inhibition [1] -11.8% | growth inhibition [2] -8.11% | viability increase [3] 0.11% | viability [4] 105% | viability [5] 98.8% | inhibition [6] 0.105% | RAM network inhibition [7] 3.45%
